Data reported in ChEMBL document CHEMBL3352010, “Synthesis and Pharmacology of a Novel κ Opioid Receptor (KOR) Agonist with a 1,3,5-Trioxazatriquinane Skeleton” (ACS Med Chem Lett, 2014).
pEC50, pKi: −log10 of the molar value.

Assays:
[1] = biological target: Kappa-type opioid receptor (Cavia porcellus, UniProt P41144); assay: Displacement of [3H]U69593 from kappa opioid receptor in guinea pig cerebellum
[2] = biological target: Delta-type opioid receptor (Mus musculus, UniProt P32300); assay: Displacement of [3H]DPDPE from delta opioid receptor in mouse whole brain without cerebellum
[3] = biological target: T1, Kappa-type opioid receptor (Homo sapiens, UniProt P41145); assay: Agonist activity at human kappa opioid receptor expressed in CHO cells assessed as stimulation of [35S]-GTPgammaS binding; format: functional, cell-based
[4] = system: Mus musculus; assay: Analgesic activity in sc dosed mouse assessed as inhibition of acetic acid-induced writhing response treated 15 mins before acetic acid challenge measured after 10 mins; format: functional
How it was run: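 Test agent given s.c. to mice; 15 min later, 0.6% acetic acid i.p. at 10 mL/kg. After a 10 min delay, abdominal constrictions were counted over the next 10 min. 8 mice per group; group means ± SEM; ED50 taken from the dose-response. Statistics by one-way ANOVA with Bonferroni test versus vehicle.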

[5] = biological target: Mu-type opioid receptor (Mus musculus, UniProt P42866); assay: Displacement of [3H]DAMGO from mu opioid receptor in mouse whole brain without cerebellum
[6] = biological target: T2, Delta-type opioid receptor (Homo sapiens, UniProt P41143); assay: Agonist activity at human delta opioid receptor expressed in CHO cells assessed as stimulation of [35S]-GTPgammaS binding; format: functional, cell-based
[7] = biological target: T1, Kappa-type opioid receptor; assay: Agonist activity at human kappa opioid receptor expressed in CHO cells assessed as stimulation of [35S]-GTPgammaS binding relative to U69593; format: functional, cell-based
[8] = biological target: T2, Delta-type opioid receptor; assay: Agonist activity at human delta opioid receptor expressed in CHO cells assessed as stimulation of [35S]-GTPgammaS binding relative to DPDPE; format: functional, cell-based

Kappa-type opioid receptor (Cavia porcellus, UniProt P41144), sequence (P41144 whole entry): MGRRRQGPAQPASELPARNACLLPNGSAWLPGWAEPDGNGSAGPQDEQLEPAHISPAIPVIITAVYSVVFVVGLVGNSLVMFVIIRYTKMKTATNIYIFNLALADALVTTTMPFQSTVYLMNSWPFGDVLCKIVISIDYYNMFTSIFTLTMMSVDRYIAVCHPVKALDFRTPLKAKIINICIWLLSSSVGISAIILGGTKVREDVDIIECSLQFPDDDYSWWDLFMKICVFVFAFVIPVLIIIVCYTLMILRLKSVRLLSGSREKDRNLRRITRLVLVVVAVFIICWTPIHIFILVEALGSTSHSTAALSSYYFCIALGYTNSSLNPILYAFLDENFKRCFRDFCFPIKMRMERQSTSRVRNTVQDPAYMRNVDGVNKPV
Mu-type opioid receptor, sequence (P42866 whole entry): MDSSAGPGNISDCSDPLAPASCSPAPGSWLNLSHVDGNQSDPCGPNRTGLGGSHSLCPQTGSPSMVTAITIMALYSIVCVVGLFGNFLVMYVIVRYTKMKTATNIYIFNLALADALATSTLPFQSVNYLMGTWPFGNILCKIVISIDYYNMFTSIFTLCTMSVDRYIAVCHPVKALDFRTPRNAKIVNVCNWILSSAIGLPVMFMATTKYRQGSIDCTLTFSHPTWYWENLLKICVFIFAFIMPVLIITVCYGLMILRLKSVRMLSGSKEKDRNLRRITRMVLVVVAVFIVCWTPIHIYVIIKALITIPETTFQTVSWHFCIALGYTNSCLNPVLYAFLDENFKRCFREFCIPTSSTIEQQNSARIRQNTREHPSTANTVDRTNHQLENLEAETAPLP
T1 sequence (P41145 whole entry): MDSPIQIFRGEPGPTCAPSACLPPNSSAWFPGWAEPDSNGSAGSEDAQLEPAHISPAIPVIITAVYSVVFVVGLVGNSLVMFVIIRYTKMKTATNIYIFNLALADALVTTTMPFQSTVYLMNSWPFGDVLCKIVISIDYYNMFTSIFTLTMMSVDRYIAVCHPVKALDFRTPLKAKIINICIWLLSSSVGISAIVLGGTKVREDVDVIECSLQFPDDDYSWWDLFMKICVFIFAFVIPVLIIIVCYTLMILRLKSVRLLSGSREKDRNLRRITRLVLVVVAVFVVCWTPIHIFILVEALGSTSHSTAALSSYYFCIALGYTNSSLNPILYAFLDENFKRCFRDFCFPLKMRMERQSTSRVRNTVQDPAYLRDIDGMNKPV
Delta-type opioid receptor (Mus musculus, UniProt P32300), sequence (P32300 whole entry): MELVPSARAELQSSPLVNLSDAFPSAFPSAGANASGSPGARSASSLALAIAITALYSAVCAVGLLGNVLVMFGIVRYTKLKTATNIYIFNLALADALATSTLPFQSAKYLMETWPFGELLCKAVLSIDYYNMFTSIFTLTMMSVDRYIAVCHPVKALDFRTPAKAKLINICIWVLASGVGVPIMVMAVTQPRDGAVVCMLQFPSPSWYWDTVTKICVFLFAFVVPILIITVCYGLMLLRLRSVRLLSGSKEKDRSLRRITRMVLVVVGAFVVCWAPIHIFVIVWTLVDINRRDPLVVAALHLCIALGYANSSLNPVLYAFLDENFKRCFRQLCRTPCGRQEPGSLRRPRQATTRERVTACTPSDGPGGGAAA
T2 sequence (P41143 whole entry): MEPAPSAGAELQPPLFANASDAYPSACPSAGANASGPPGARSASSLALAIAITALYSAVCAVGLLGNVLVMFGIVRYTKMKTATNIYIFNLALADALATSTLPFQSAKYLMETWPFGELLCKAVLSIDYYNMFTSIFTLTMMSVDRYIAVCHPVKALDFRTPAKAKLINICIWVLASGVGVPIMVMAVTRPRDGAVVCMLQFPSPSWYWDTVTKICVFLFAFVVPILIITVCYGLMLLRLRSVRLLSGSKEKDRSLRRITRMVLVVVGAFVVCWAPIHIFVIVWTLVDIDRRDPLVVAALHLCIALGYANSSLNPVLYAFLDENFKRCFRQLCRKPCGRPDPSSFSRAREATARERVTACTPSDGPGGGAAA

SMILES	pKi [1]	pKi [2]	pKi [5]	other results
C[C@@]1(c2cccc(O)c2)O[C@H]2CO[C@@H]3N2[C@H]1O[C@]3(C)c1cccc(O)c1 [listing 1 of 2 here]	8.33	< 6.00	< 6.00	pEC50 [3]: 7.30; ED50 [4]: 3.5 mg/kg; pEC50 [6]: 7.08
CC1(c2cccc(O)c2)OC2COC3N2C1OC3(C)c1cccc(O)c1 (stereo not given)	< 6.00	6.19	6.53	–
C[C@@]1(c2cccc(O)c2)O[C@H]2CO[C@@H]3N2[C@H]1O[C@]3(C)c1cccc(O)c1 [listing 2 of 2 here]	–	–	–	Emax [7]: 96.8%; Emax [8]: 23.4%; Activity [4]: Dose-dependent effect
C[C@@]1(c2cccc(O)c2)O[C@@H]2N3[C@H]1O[C@@](C)(c1cccc(O)c1)[C@@H]3O[C@@]2(C)c1cccc(O)c1 (relative stereo)	< 6.00	< 6.00	< 6.00	–
C[C@@]1(c2cccc(O)c2)O[C@@H]2N3[C@H]1O[C@](C)(c1cccc(O)c1)[C@@H]3O[C@@]2(C)c1cccc(O)c1 (relative stereo)	6.18	< 6.00	6.19	–
C[C@@]1(c2cccc(O)c2)O[C@@H]2N3[C@H]1O[C@](C)(c1cccc(O)c1)[C@@H]3O[C@]2(C)c1cccc(O)c1 (relative stereo)	< 6.00	< 6.00	6.03	–
C[C@@]1(c2cccc(O)c2)O[C@H]2CO[C@@H]3N2[C@H]1O[C@@]3(C)c1cccc(O)c1 (relative stereo)	6.10	< 6.00	6.13	–
C[C@@]1(c2cccc(O)c2)O[C@@H]2N3[C@H](CO[C@H]31)O[C@]2(C)c1cccc(O)c1 (relative stereo)	< 6.00	< 6.00	< 6.00	–
C[C@@]1(c2cccc(O)c2)O[C@H]2CO[C@@H]3N2[C@H]1O[C@]3(C)c1cccc(O)c1 (relative stereo) [listing 1 of 2 here]	8.22	< 6.00	< 6.00	pEC50 [3]: 7.01
C[C@]1(c2cccc(O)c2)O[C@H]2CO[C@@H]3N2[C@H]1O[C@]3(C)c1cccc(O)c1 (relative stereo)	< 6.00	< 6.00	< 6.00	–
C[C@@]1(c2cccc(O)c2)O[C@H]2CO[C@H]3CO[C@@H]1N32 (relative stereo)	< 6.00	< 6.00	< 6.00	–
C[C@]1(c2cccc(O)c2)O[C@H]2CO[C@H]3CO[C@@H]1N32 (relative stereo)	< 6.00	< 6.00	< 6.00	–
COc1cccc([C@]2(C)O[C@H]3CO[C@@H]4N3[C@H]2O[C@]4(C)c2cccc(OC)c2)c1 (relative stereo)	< 6.00	< 6.00	< 6.00	–
COc1cccc([C@@]2(C)O[C@@H]3N4[C@H](CO[C@H]42)O[C@@]3(C)c2cccc(O)c2)c1 (relative stereo)	7.28	< 6.00	< 6.00	–
COc1cccc([C@]2(C)O[C@H]3CO[C@@H]4N3[C@H]2O[C@]4(C)c2cccc(O)c2)c1 (relative stereo)	< 6.00	< 6.00	< 6.00	–
C[C@@]1(c2cccc(O)c2)O[C@H]2CO[C@@H]3N2[C@H]1O[C@]3(C)c1cccc(O)c1 (relative stereo) [listing 2 of 2 here]	–	–	–	Emax [7]: 98.2%
